Calls of active or inactive are those of the source. The rule behind the calls is not given here.
Columns and labels:
[1] = biological target: Cyclin-dependent kinase 7/ cyclin H (Homo sapiens, UniProt P50613); experiment: Inhibition of human recombinant CDK7/cyclin H/MAT1; assay type: protein-complex assay
[2] = biological target: Cyclin-dependent kinase 5/CDK5 activator 1 (Homo sapiens, UniProt Q00535); experiment: Inhibition of human recombinant CDK5/p35; assay type: protein-complex assay
[3] = biological target: CDK9/cyclin T1 (Homo sapiens, UniProt P50750); experiment: Inhibition of human recombinant CDK9/cyclin T1; assay type: protein-complex assay
[4] = biological target: Cyclin-dependent kinase 2/cyclin E1 (Homo sapiens, UniProt P24941); experiment: Inhibition of human recombinant CDK2/cyclin E; assay type: protein-complex assay
[5] = test system: U2OS; experiment: Reduction of homologous recombination in human DR-U2OS-GFP cells expressing I-SceI nuclease at 0.1 uM after 56 hrs […] relative to control; assay type: functional
[6] = test system: RPMI-8226; experiment: Cell cycle arrest in human RPMI8226 cells assessed as accumulation at G2/M phase after 24 hrs using propidium iodide and BrdU staining by flow cytometry; assay type: functional, cell-based
How it was run: (§1)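 Asynchronously growing RPMI-8226 multiple myeloma cells were exposed for 24 h. Cells were double-stained with propidium iodide and BrdU and analysed by flow cytometry for G1, S, G2/M and BrdU-positive fractions. The subG1 population was taken as indicative of apoptosis.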

[7] = biological target: Casein kinase I isoform alpha (Homo sapiens) (UniProt P48729); experiment: Inhibition of human recombinant CK1 at 10 uM
[8] = biological target: Glycogen synthase kinase-3 beta (Homo sapiens) (UniProt P49841); experiment: Inhibition of human recombinant GSK3B at 10 uM
[9] = biological target: CDK9/cyclin T1 (Homo sapiens) (UniProt O60563+P50750); experiment: Inhibition of human recombinant CDK9/cyclin T1 at 10 uM; assay type: protein-complex assay
[10] = test system: MCF7; experiment: Cell cycle arrest in human MCF7 cells assessed as accumulation at G2/M phase after 24 hrs using propidium iodide and BrdU staining by flow cytometry; assay type: functional, cell-based
How it was run: (§2)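 Subconfluent MCF-7 cells were treated for 24 h at a range of concentrations. They were pulse-labelled with 10 μM BrdU for 30 min at 37 °C, then trypsinized and fixed in ice-cold 70% ethanol. DNA was denatured in 2 M HCl and neutralized with borate. Cells were stained with fluorescein anti-BrdU and with propidium iodide plus RNase A, then analysed by flow cytometry at 488 nm.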

[11] = test system: U2OS; settings: Homo sapiens, 10 uM
[12] = biological target: MAP kinase-activated protein kinase 5 (Homo sapiens) (UniProt Q8IW41); experiment: Inhibition of human recombinant PRAK at 10 uM
[13] = biological target: Ribosomal protein S6 kinase alpha-5 (Homo sapiens) (UniProt O75582); experiment: Inhibition of human recombinant MSK1 at 10 uM
[14] = biological target: T1, Retinoblastoma-associated protein (Homo sapiens) (UniProt P06400); experiment: Inhibition of retinoblastoma protein in human HT-29 cells assessed as reduction of cyclin A level at 2.5 to 40 uM after 24 hrs by immunoblotting; assay type: cell-based
T1 sequence (whole entry): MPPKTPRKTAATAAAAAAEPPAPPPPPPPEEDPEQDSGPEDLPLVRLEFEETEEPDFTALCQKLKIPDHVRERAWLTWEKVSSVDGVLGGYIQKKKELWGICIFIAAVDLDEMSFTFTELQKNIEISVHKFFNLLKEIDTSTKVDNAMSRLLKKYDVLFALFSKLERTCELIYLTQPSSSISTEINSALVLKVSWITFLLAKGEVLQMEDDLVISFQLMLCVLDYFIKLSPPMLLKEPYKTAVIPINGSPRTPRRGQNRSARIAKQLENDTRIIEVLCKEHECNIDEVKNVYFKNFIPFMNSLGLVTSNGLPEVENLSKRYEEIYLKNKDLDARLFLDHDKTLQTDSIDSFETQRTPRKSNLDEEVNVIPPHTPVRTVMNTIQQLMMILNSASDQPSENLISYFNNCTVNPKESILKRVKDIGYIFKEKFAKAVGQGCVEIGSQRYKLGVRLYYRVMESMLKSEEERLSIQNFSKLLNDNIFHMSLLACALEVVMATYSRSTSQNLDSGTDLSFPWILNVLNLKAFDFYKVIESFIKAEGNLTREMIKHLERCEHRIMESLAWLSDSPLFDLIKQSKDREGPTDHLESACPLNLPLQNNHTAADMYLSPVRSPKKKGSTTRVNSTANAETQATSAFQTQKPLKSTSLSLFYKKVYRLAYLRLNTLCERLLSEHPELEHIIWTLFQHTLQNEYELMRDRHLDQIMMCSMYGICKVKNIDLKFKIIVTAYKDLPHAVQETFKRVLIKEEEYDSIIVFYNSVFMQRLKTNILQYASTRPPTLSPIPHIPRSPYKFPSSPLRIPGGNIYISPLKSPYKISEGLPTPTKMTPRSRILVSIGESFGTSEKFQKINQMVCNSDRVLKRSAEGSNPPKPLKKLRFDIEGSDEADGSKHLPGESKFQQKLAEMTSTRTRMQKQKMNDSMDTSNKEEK

[15] = biological target: Glycogen synthase kinase-3 alpha (Homo sapiens) (UniProt P49840); experiment: Inhibition of human recombinant GSK3A at 10 uM
[16] = biological target: Cyclin-dependent kinase 7/ cyclin H (Homo sapiens) (UniProt P51946+P50613); experiment: Inhibition of human recombinant CDK7/cyclin H/MAT1 at 10 uM; assay type: protein-complex assay
[17] = test system: RPMI-8226; experiment: Cell cycle arrest in human RPMI8226 cells assessed as decrease in S phase cell population after 24 hrs using propidium iodide and BrdU staining by flow cytometry; assay type: functional, cell-based; how it was run: as §1
[18] = test system: RPMI-8226; experiment: Cell cycle arrest in human RPMI8226 cells assessed as reduction of actively replicating DNA level at 80 uM after 24 hrs using propidium iodide and BrdU staining by flow cytometry; assay type: functional, cell-based; how it was run: as §1
[19] = test system: RPMI-8226; experiment: Cell cycle arrest in human RPMI8226 cells assessed as accumulation at sub-G1 phase after 24 hrs using propidium iodide and BrdU staining by flow cytometry; assay type: functional, cell-based; how it was run: as §1
[20] = biological target: Dual specificity mitogen-activated protein kinase kinase 1 (Homo sapiens) (UniProt Q02750); experiment: Inhibition of human recombinant MEK1 at 10 uM
[21] = biological target: Casein kinase II (Homo sapiens) (UniProt P67870+P68400+P19784); experiment: Inhibition of human recombinant CK2 at 10 uM; assay type: protein-complex assay
[22] = biological target: T1, Retinoblastoma-associated protein (Homo sapiens); experiment: Inhibition of retinoblastoma protein in human HT-29 cells assessed as reduction of CDK4 level at 2.5 to 40 uM after 24 hrs by immunoblotting; assay type: cell-based
[23] = test system: MCF7; experiment: Cell cycle arrest in human MCF7 cells assessed as reduction of actively replicating DNA level at 80 uM after 24 hrs using propidium iodide and BrdU staining by flow cytometry; assay type: functional, cell-based; how it was run: as §2
[24] = test system: MCF7; experiment: Cell cycle arrest in human MCF7 cells assessed as accumulation at sub-G1 phase after 24 hrs using propidium iodide and BrdU staining by flow cytometry; assay type: functional, cell-based; how it was run: as §2
[25] = biological target: Cellular tumor antigen p53 (Homo sapiens) (UniProt P04637); experiment: Induction of p53-dependent transcriptional activity in human MCF7 cells assessed as increase of p21 WAF1 level at 20 uM after 24 hrs by immunofluorescence assay; assay type: cell-based
[26] = test system: MCF7; experiment: Cell cycle arrest in human MCF7 cells assessed as decrease in S phase cell population after 24 hrs using propidium iodide and BrdU staining by flow cytometry; assay type: functional, cell-based; how it was run: as §2

Glycogen synthase kinase-3 beta (Homo sapiens), sequence (P49841 whole entry, looked up): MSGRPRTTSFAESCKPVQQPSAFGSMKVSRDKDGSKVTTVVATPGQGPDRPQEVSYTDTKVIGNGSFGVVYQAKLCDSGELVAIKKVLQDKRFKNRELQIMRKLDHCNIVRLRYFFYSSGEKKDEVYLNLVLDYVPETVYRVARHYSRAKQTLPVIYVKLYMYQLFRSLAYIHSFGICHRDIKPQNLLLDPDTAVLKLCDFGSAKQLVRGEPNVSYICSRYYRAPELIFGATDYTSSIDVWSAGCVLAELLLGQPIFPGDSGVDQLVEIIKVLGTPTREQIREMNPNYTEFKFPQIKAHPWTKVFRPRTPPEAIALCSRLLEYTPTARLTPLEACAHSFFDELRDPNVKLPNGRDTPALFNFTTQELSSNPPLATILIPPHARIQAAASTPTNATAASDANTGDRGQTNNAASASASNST
CDK9/cyclin T1, sequence (O60563 whole entry): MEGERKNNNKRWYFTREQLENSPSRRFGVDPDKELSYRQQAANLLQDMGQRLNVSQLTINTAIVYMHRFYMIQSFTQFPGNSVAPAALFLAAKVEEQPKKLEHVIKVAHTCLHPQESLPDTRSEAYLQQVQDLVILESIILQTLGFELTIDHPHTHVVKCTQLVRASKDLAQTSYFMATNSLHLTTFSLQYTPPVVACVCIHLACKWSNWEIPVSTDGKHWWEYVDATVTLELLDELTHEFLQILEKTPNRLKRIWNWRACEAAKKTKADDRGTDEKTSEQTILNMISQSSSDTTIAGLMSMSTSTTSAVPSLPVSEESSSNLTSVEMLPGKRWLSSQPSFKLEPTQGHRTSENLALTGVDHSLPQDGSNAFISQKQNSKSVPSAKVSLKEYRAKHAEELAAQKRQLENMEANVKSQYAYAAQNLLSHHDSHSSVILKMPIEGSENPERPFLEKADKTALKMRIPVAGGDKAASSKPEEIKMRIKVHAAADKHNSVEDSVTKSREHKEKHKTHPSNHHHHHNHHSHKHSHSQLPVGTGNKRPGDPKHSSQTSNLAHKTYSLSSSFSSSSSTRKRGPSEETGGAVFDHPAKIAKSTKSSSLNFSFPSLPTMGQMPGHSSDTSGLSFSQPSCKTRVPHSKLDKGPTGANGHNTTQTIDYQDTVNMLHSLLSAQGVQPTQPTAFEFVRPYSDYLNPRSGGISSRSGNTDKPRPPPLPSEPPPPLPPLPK
CDK9/cyclin T1, sequence (P50750 whole entry): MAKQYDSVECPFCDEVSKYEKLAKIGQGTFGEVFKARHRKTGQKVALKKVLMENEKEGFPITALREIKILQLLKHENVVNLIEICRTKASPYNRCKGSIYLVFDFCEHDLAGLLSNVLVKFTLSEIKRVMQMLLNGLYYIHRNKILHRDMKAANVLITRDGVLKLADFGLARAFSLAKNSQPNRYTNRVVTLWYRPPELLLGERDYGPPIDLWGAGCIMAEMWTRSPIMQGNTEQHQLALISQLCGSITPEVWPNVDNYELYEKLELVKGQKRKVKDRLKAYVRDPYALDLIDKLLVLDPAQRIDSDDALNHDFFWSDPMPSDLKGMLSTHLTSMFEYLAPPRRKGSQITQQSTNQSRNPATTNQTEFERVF
Ribosomal protein S6 kinase alpha-5 (Homo sapiens), sequence (O75582 whole entry, looked up): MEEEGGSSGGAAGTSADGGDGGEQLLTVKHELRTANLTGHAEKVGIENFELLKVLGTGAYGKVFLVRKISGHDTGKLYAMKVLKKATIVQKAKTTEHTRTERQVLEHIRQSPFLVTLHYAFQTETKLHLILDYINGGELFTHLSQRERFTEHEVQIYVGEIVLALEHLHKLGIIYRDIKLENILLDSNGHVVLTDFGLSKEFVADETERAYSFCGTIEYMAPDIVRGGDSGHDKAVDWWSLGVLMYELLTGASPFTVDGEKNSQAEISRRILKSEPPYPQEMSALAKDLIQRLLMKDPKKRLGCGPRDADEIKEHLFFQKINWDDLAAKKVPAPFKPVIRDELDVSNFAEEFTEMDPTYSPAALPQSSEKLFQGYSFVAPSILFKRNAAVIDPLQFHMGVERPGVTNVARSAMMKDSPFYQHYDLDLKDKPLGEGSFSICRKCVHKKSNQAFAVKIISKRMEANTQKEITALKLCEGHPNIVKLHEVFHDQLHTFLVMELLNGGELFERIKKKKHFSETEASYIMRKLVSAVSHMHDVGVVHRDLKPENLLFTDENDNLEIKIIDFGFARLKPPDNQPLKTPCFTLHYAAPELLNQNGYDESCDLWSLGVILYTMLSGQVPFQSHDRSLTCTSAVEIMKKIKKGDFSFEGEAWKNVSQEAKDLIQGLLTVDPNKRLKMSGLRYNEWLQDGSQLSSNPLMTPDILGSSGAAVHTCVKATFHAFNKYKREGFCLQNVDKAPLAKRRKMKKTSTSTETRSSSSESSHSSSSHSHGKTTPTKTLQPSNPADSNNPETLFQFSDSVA
Dual specificity mitogen-activated protein kinase kinase 1 (Homo sapiens), sequence (Q02750 whole entry): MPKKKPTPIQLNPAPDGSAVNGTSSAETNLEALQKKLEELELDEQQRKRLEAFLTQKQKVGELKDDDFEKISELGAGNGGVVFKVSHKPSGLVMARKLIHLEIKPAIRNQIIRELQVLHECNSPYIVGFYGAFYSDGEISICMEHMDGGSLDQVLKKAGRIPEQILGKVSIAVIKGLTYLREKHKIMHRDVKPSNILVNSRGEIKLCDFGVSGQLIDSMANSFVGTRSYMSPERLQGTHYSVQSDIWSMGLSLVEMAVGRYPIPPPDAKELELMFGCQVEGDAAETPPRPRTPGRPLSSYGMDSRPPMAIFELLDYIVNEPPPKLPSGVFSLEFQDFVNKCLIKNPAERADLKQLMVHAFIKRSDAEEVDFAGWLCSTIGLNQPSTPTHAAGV
MAP kinase-activated protein kinase 5 (Homo sapiens), sequence (Q8IW41 whole entry): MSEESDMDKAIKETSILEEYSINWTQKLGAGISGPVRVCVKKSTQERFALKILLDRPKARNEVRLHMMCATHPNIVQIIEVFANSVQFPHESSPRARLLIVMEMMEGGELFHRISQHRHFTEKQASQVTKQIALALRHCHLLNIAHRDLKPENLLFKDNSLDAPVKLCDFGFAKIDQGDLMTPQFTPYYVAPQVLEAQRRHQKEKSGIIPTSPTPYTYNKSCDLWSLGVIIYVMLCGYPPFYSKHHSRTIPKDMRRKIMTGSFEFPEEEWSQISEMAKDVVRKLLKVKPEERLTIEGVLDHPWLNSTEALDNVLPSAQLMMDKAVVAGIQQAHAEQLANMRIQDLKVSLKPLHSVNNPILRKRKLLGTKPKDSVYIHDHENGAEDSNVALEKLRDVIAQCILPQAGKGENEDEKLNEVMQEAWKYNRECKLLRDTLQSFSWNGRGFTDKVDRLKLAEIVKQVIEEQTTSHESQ
Cyclin-dependent kinase 7/ cyclin H, sequence (P51946 whole entry): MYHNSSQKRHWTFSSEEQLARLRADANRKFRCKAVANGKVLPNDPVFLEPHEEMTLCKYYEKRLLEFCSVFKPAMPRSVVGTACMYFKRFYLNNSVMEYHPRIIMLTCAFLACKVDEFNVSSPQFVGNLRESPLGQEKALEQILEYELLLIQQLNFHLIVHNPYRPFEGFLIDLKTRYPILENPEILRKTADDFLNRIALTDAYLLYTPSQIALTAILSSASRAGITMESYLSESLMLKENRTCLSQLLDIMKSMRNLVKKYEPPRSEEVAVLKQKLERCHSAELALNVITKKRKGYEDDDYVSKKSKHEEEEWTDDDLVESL
Cyclin-dependent kinase 7/ cyclin H, sequence (P50613 whole entry): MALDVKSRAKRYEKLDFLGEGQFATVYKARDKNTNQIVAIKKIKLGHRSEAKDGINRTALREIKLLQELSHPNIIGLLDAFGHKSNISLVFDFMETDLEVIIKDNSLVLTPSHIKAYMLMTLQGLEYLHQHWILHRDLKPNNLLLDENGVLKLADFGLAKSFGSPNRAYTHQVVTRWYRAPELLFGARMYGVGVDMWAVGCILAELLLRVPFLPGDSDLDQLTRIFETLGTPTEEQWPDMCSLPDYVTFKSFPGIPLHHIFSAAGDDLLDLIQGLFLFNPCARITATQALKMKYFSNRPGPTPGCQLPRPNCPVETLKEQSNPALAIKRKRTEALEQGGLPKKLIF
Cellular tumor antigen p53 (Homo sapiens), sequence (P04637 whole entry, looked up): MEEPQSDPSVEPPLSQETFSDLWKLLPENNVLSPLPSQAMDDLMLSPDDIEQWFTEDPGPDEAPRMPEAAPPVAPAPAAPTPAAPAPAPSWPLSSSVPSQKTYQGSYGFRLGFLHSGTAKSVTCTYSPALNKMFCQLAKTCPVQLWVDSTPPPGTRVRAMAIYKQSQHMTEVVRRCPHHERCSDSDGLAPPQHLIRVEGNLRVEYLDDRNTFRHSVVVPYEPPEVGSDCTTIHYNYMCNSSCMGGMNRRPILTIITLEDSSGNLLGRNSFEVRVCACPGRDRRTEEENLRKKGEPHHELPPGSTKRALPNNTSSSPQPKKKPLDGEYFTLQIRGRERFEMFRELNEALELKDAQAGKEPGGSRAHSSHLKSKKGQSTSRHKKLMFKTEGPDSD
Casein kinase I isoform alpha (Homo sapiens), sequence (P48729 2-337 limits assumed): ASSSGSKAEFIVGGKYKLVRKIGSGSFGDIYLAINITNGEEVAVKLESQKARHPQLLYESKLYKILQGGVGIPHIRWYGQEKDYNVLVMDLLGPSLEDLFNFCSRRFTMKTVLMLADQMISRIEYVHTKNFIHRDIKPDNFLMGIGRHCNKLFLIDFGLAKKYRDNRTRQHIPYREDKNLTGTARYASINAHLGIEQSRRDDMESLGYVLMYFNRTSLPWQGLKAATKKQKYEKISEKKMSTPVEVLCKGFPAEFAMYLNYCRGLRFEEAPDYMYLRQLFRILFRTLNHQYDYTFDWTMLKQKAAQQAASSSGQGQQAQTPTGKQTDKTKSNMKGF

CC[C@H](CO)Nc1nc(NCc2ccccc2)c2n[nH]c(C(C)C)c2n1
IC50 [1]: 0.16 µM | IC50 [2]: 0.2 µM | IC50 [3]: 1 µM | IC50 [4]: 0.04 µM

CN1CC[C@H](c2c(O)cc(O)c3c(=O)cc(-c4ccccc4Cl)oc23)[C@H](O)C1 [ALVOCIDIB]
inhibition at 0.1 µM [5]: 62%

CC[C@H](CO)Nc1nc(NCc2ccccc2)c2ncn(C(C)C)c2n1
Activity [6]: Active | inhibition [7]: 1% | inhibition [8]: 25% | inhibition [9]: 87% | Activity [10]: Active | inhibition [11]: inactive | inhibition [12]: 28% | inhibition [13]: 29% | inhibition [14]: Active | inhibition [15]: 13% | inhibition [16]: 87% | Activity [17]: Active | Activity [18]: Active | Activity [19]: Active | inhibition [20]: 38% | inhibition [21]: 10% | inhibition [22]: inactive | Activity [23]: Active | Activity [24]: Active | Activity [25]: Active | Activity [26]: Active

From ChEMBL document CHEMBL1765057, “Pyrazolo[4,3-d]pyrimidine bioisostere of roscovitine: evaluation of a novel selective inhibitor of cyclin-dependent kinases with antiproliferative activity” (J Med Chem, 2011)
